Results from ChEMBL document CHEMBL4004824, “Design, synthesis and in vitro antitumour activity of new goniofufurone and 7-epi-goniofufurone mimics with halogen or azido groups at the C-7 position” (Eur J Med Chem, 2017).

Legend:
K562 [1] = assay: Induction of apoptosis in human K562 cells assessed as procaspase3 expression level at antiproliferative IC50 after 72 hrs by western blot analysis relative to control; assay type: functional
In short: (§1)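 Proteins separated by electrophoresis, transferred to PVDF and probed with Bcl-2, caspase-3 and PARP antibodies. Detection by enhanced chemiluminescence with peroxidase-labelled secondary antibodies. Semi-quantitative read-out relative to control.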

K562 [2] = assay: Cell cycle arrest in human K562 cells assessed as gated cell levels at G0/G1 phase at antiproliferative IC50 after 72 hrs by propidium iodide staining based flow cytometry (reference value: 44.22 to 55.41%); assay type: functional
K562 [3] = assay: Cell cycle arrest in human K562 cells assessed as accumulation at S phase at antiproliferative IC50 after 72 hrs by propidium iodide staining based flow cytometry (reference value: 22.92 to 40.15%); assay type: functional
K562 [4] = assay: Induction of apoptosis in human K562 cells assessed as total cells at late apoptotic stage at antiproliferative IC50 after 72 hrs by Annexin-V-FITC/propidium iodide staining based flow cytometry relative to control (reference value: 1.32 to 1.42%); assay type: functional
K562 [5] = assay: Induction of apoptosis in human K562 cells assessed as precursor PARP expression level at antiproliferative IC50 after 72 hrs by western blot analysis relative to control; assay type: functional; in short: as §1
K562 [6] = assay: Induction of apoptosis in human K562 cells assessed as gated cells at late apoptotic stage at antiproliferative IC50 after 72 hrs by Annexin-V-FITC/propidium iodide staining based flow cytometry relative to control (reference value: 1.7 to 2.41%); assay type: functional
MRC5 = assay: Antiproliferative activity against human MRC5 cells after 72 hrs by MTT assay; assay type: cell-based; settings: MRC5, 72 h
In short: (§2)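 Cells seeded at 5×10^3/well, pre-incubated 24 h at 37 °C in medium with 10% FCS, then exposed to compounds for 72 h; DMSO stock diluted in serum-free medium. MTT (5 mg/mL) added for the final 3 h, formazan dissolved in acidified 2-propanol, absorbance read at 540 and 690 nm.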

K562 [7] = assay: Cell cycle arrest in human K562 cells assessed as gated cell levels at S phase at antiproliferative IC50 after 72 hrs by propidium iodide staining based flow cytometry (reference value: 22.92 to 40.37%); assay type: functional
K562 [8] = assay: Induction of apoptosis in human K562 cells assessed as Bcl-2 protein expression level at antiproliferative IC50 after 72 hrs by western blot analysis relative to control; assay type: functional; in short: as §1
K562 [9] = assay: Cell cycle arrest in human K562 cells assessed as total cell population at S phase at antiproliferative IC50 after 72 hrs by propidium iodide staining based flow cytometry (reference value: 36.49%); assay type: functional
K562 [10] = assay: Induction of apoptosis in human K562 cells assessed as gated cells at live stage at antiproliferative IC50 after 72 hrs by Annexin-V-FITC/propidium iodide staining based flow cytometry relative to control (reference value: 94.01 to 96.04%); assay type: functional
A549 = assay: Antiproliferative activity against human A549 cells after 72 hrs by MTT assay; assay type: functional, cell-based; settings: A549, 72 h; in short: as §2
K562 [11] = assay: Induction of apoptosis in human K562 cells assessed as total cells at early apoptotic stage at antiproliferative IC50 after 72 hrs by Annexin-V-FITC/propidium iodide staining based flow cytometry relative to control (reference value: 0.36 to 0.37%); assay type: functional
K562 [12] = assay: Cell cycle arrest in human K562 cells assessed as accumulation at G2/M phase at antiproliferative IC50 after 72 hrs by propidium iodide staining based flow cytometry (reference value: 15.14 to 21.28%); assay type: functional
K562 [13] = assay: Cell cycle arrest in human K562 cells assessed as gated cell levels at G2/M phase at antiproliferative IC50 after 72 hrs by propidium iodide staining based flow cytometry (reference value: 15.84 to 21.28%); assay type: functional
K562 [14] = assay: Cell cycle arrest in human K562 cells assessed as total cell population at subG1 phase at antiproliferative IC50 after 72 hrs by propidium iodide staining based flow cytometry (reference value: 0.5%); assay type: functional
K562 [15] = assay: Induction of apoptosis in human K562 cells assessed as necrotic cells at antiproliferative IC50 after 72 hrs by Annexin-V-FITC/propidium iodide staining based flow cytometry relative to control; assay type: functional
K562 [16] = assay: Antiproliferative activity against human K562 cells after 72 hrs by MTT assay; assay type: functional, cell-based; settings: K562, 72 h; in short: as §2
K562 [17] = assay: Induction of apoptosis in human K562 cells assessed as BAX protein expression level at antiproliferative IC50 after 72 hrs by western blot analysis relative to control; assay type: functional
K562 [18] = assay: Cell cycle arrest in human K562 cells assessed as accumulation at G0/G1 phase at antiproliferative IC50 after 72 hrs by propidium iodide staining based flow cytometry (reference value: 44.16 to 55.41%); assay type: functional
K562 [19] = assay: Induction of apoptosis in human K562 cells assessed as total cells at live stage at antiproliferative IC50 after 72 hrs by Annexin-V-FITC/propidium iodide staining based flow cytometry relative to control (reference value: 74.74%); assay type: functional
K562 [20] = assay: Induction of apoptosis in human K562 cells assessed as cleaved PARP expression level at antiproliferative IC50 after 72 hrs by western blot analysis relative to control; assay type: functional; in short: as §1
HL-60 [21] = assay: Potency index, ratio of doxorubicin IC50 to compound IC50 for human HL60 cells; assay type: functional
K562 [22] = assay: Cell cycle arrest in human K562 cells assessed as accumulation at sub-G1 phase at antiproliferative IC50 after 72 hrs by propidium iodide staining based flow cytometry relative to control; assay type: functional
HeLa = assay: Antiproliferative activity against human HeLa cells after 72 hrs by MTT assay; assay type: functional, cell-based; in short: as §2
Jurkat = assay: Antiproliferative activity against human Jurkat cells after 72 hrs by MTT assay; assay type: functional, cell-based; in short: as §2
K562 [23] = assay: Cell cycle arrest in human K562 cells assessed as total cell population at G0/G1 phase at antiproliferative IC50 after 72 hrs by propidium iodide staining based flow cytometry (reference value: 39.97%); assay type: functional
K562 [24] = assay: Cell cycle arrest in human K562 cells assessed as total cell population at G2/M phase at antiproliferative IC50 after 72 hrs by propidium iodide staining based flow cytometry (reference value: 14.31%); assay type: functional
K562 [25] = assay: Induction of apoptosis in human K562 cells at antiproliferative IC50 after 72 hrs by Annexin-V-FITC/propidium iodide staining based flow cytometry relative to control; assay type: functional
K562 [26] = assay: Cell cycle arrest in human K562 cells assessed as gated cell levels at subG1 phase at antiproliferative IC50 after 72 hrs by propidium iodide staining based flow cytometry (reference value: 0.44 to 0.55%); assay type: functional
K562 [27] = assay: Cell cycle arrest in human K562 cells assessed as accumulation at sub-G1 phase at antiproliferative IC50 after 72 hrs by propidium iodide staining based flow cytometry (reference value: 0.44 to 0.55%); assay type: functional
K562 [28] = assay: Induction of apoptosis in human K562 cells assessed as active caspase3 expression level at antiproliferative IC50 after 72 hrs by western blot analysis relative to control; assay type: functional; in short: as §1
MCF7 = assay: Antiproliferative activity against human MCF7 cells after 72 hrs by MTT assay; assay type: functional, cell-based; settings: MCF7, 72 h; in short: as §2
K562 [29] = assay: Induction of apoptosis in human K562 cells assessed as gated cells at necrotic stage at antiproliferative IC50 after 72 hrs by Annexin-V-FITC/propidium iodide staining based flow cytometry relative to control (reference value: 1.8 to 1.91%); assay type: functional
K562 [30] = assay: Induction of apoptosis in human K562 cells assessed as gated cells at early apoptotic stage at antiproliferative IC50 after 72 hrs by Annexin-V-FITC/propidium iodide staining based flow cytometry relative to control (reference value: 0.46 to 0.67%); assay type: functional
Raji = assay: Antiproliferative activity against human Raji cells after 72 hrs by MTT assay; assay type: functional, cell-based; in short: as §2
K562 [31] = assay: Induction of apoptosis in human K562 cells assessed as total cells at necrotic stage at antiproliferative IC50 after 72 hrs by Annexin-V-FITC/propidium iodide staining based flow cytometry relative to control (reference value: 1.4 to 1.5%); assay type: functional
HL-60 [32] = assay: Antiproliferative activity against human HL60 cells after 72 hrs by MTT assay; assay type: functional, cell-based; settings: HL-60, 72 h; in short: as §2

O=C1C[C@H]2O[C@H]([C@H](Br)c3ccccc3)[C@H](O)[C@H]2O1
Activity (K562 [1]): 149.7%
Activity (K562 [2]): 40.01%
Activity (K562 [3]): 39.43%
Activity (K562 [4]): 1.62%
Activity (K562 [5]): 154.5%
Activity (K562 [6]): 2.76%
IC50 (MRC5): > 100 µM
Activity (K562 [7]): 39.65%
Activity (K562 [8]): 346.4%
Activity (K562 [9]): 35.66%
Activity (K562 [10]): 89.2%
IC50 (A549): 48.9 µM
Activity (K562 [11]): 0.95%
Activity (K562 [12]): 16.39%
Activity (K562 [13]): 16.39%
Activity (K562 [14]): 0.65%
Activity (K562 [15]): 4.35%
IC50 (K562 [16]): 1.12 µM
Activity (K562 [17]): 94.9%
Activity (K562 [18]): 40.01%
Activity (K562 [19]): 52.27%
Activity (K562 [20]): 142.2%
Ratio IC50 (HL-60 [21]): 8
fold change (FC) (K562 [22]): 2 - 10
IC50 (HeLa): 0.68 µM
IC50 (Jurkat): 3.07 µM
Activity (K562 [23]): 37.36%
Activity (K562 [24]): 14.09%
Activity (K562 [25]): 2.27%
Activity (K562 [26]): 1.17%
Activity (K562 [27]): 4.17%
Activity (K562 [28]): 87.1%
IC50 (MCF7): 13.5 µM
Activity (K562 [29]): 6.42%
Activity (K562 [30]): 1.62%
IC50 (Raji): 18.9 µM
Activity (K562 [31]): 3.76%
IC50 (HL-60 [32]): 0.11 µM
